ChEMBL document CHEMBL1138464, “Synthesis, conformation, and biological characterization of a sugar derivative of morphine that is a potent, long-lasting, and nontolerant antinociceptive” (J Med Chem, 2009)
Calls of active or inactive are those of the source.

Columns and labels:
Rattus norvegicus [1] = test: Antinociceptive activity in Sprague-Dawley rat at 1 mg/kg, ip after 30 mins by tail flick test; format: functional; conditions: for MPE: route intraperitoneal
In short: (§1)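 Male Sprague-Dawley rats, housed singly at 21 °C on a 12 h light-dark cycle, tested in the light phase. Drug given ip in saline (100-500 µL). Tail flick: radiant heat from a 300 W bulb focused on the tail tip, withdrawal latency recorded. Pre-drug responders above 75% of cut-off excluded. Testing was blinded. Results are %MPE at 15 and 30 min and duration (h), mean of 12 animals, Mann-Whitney U-test.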

Rattus norvegicus [2] = test: Toxicity in Sprague-Dawley rat assessed as depression of mean arterial blood pressure at 1 mg/kg, iv administered for 60 secs measured for 30 mins; format: organism-based; set-up: dose 1 mg/kg, route intravenous; conditions: in vivo, 0.5 h
In short: (§2)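 Male Sprague-Dawley rats (250-300 g) under urethane anaesthesia (1.25 g/kg ip), kept at 37 °C, tracheotomised, with carotid and jugular cannulae. After ≥1 h stabilisation and a saline infusion, drug was given iv in saline over 60 ± 20 s. MAP, SAP, DAP and HR recorded for 30 min as % change from time zero. Student's t test and Newman-Keuls.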

Rattus norvegicus [3] = test: Toxicity in Sprague-Dawley rat assessed as depression of heart rate at 5 mg/kg, iv administered for 60 secs measured for 30 mins; format: organism-based; set-up: dose 5 mg/kg, route intravenous; conditions: in vivo, 0.5 h; in short: as §2
Rattus norvegicus [4] = test: Toxicity in Sprague-Dawley rat assessed as depression of mean arterial blood pressure at 5 mg/kg, iv administered for 60 secs measured for 30 mins; format: organism-based; set-up: dose 5 mg/kg, route intravenous; conditions: in vivo, 0.5 h; in short: as §2
Rattus norvegicus [5] = test: Antinociceptive activity in Sprague-Dawley rat at 0.02 mg/kg, ip after 15 mins by tail flick test; format: functional; conditions: route intraperitoneal; in short: as §1
Rattus norvegicus [6] = test: Antinociceptive activity in Sprague-Dawley rat at 0.5 mg/kg, ip after 15 mins by tail flick test; format: functional; conditions: route intraperitoneal; in short: as §1
Rattus norvegicus [7] = test: Toxicity in Sprague-Dawley rat assessed as depression of heart rate at 1 mg/kg, iv administered for 60 secs measured for 30 mins; format: organism-based; set-up: dose 1 mg/kg, route intravenous; conditions: in vivo, 0.5 h; in short: as §2
Rattus norvegicus [8] = test: Antinociceptive activity in Sprague-Dawley rat at 0.01 to 5 mg/kg, ip by tail flick test in presence of naloxone; format: functional, organism-based
In short: (§3)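 Antinociception in male Sprague-Dawley rats given drug ip in saline and measured by tail flick or paw pressure. Reversal tested with naloxone, stated as 5 mg/kg ip in the table footnote and as 0.1 mg/kg in the text.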

Rattus norvegicus [9] = test: Antinociceptive activity in Sprague-Dawley rat at 0.05 mg/kg, ip administered once daily for 9 days measured daily after 30 mins by tail flick test; format: functional; conditions: route intraperitoneal
In short: (§4)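 Separate groups of male Sprague-Dawley rats (250-300 g) dosed ip once daily for 9 consecutive days. Tail flick latency (radiant heat to tail tip) measured daily 30 min after each injection. Response expressed as %MPE.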

Rattus norvegicus [10] = test: Antinociceptive activity in Sprague-Dawley rat assessed as duration of antinociception at 0.01 mg/kg, ip by tail flick test; format: functional; conditions: route intraperitoneal; in short: as §1
Rattus norvegicus [11] = test: Antinociceptive activity in Sprague-Dawley rat assessed as duration of antinociception at 5 mg/kg, ip by tail flick test; format: functional; conditions: route intraperitoneal; in short: as §1
Rattus norvegicus [12] = test: Antinociceptive activity in Sprague-Dawley rat at 5 mg/kg, ip administered once daily for 9 days measured daily after 30 mins by tail flick test; format: functional; conditions: route intraperitoneal; in short: as §4
Rattus norvegicus [13] = test: Antinociceptive activity in Sprague-Dawley rat at 1 mg/kg, ip administered once daily for 9 days measured daily after 30 mins by tail flick test; format: functional; conditions: route intraperitoneal; in short: as §4
Rattus norvegicus [14] = test: Antinociceptive activity in Sprague-Dawley rat at 0.5 mg/kg, ip after 30 mins by tail flick test; format: functional; conditions: route intraperitoneal; in short: as §1
Rattus norvegicus [15] = test: Antinociceptive activity in ip dosed Sprague-Dawley rat at after 30 mins by tail flick test; format: functional, organism-based; in short: as §1
Rattus norvegicus [16] = test: Antinociceptive activity in Sprague-Dawley rat at 0.05 mg/kg, ip after 15 mins by tail flick test; format: functional; conditions: route intraperitoneal; in short: as §1
Rattus norvegicus [17] = test: Antinociceptive activity in Sprague-Dawley rat at 0.1 mg/kg, ip administered once daily for 9 days measured daily after 30 mins by tail flick test; format: functional; conditions: route intraperitoneal; in short: as §4
Rattus norvegicus [18] = test: Antinociceptive activity in Sprague-Dawley rat at 0.2 mg/kg, ip after 30 mins by tail flick test; format: functional; conditions: route intraperitoneal; in short: as §1
Rattus norvegicus [19] = test: Antinociceptive activity in Sprague-Dawley rat at 5 mg/kg, ip after 15 mins by tail flick test; format: functional; conditions: route intraperitoneal; in short: as §1
Rattus norvegicus [20] = test: Antinociceptive activity in Sprague-Dawley rat assessed as duration of antinociception at 0.5 mg/kg, ip by tail flick test; format: functional; conditions: route intraperitoneal; in short: as §1
Rattus norvegicus [21] = test: Antinociceptive activity in Sprague-Dawley rat at 0.1 mg/kg, ip after 30 mins by tail flick test; format: functional; conditions: route intraperitoneal; in short: as §1
Rattus norvegicus [22] = test: Antinociceptive activity in Sprague-Dawley rat at 0.02 mg/kg, ip after 30 mins by tail flick test; format: functional; conditions: route intraperitoneal; in short: as §1
Rattus norvegicus [23] = test: Antinociceptive activity in Sprague-Dawley rat assessed as duration of antinociception at 0.05 mg/kg, ip by tail flick test; format: functional; conditions: route intraperitoneal; in short: as §1
Rattus norvegicus [24] = test: Antinociceptive activity in Sprague-Dawley rat assessed as duration of antinociception at 0.02 mg/kg, ip by tail flick test; format: functional; conditions: route intraperitoneal; in short: as §1
Rattus norvegicus [25] = test: Antinociceptive activity in Sprague-Dawley rat at 0.1 mg/kg, ip after 15 mins by tail flick test; format: functional; conditions: route intraperitoneal; in short: as §1
[26] = target: Mu-type opioid receptor (Rattus norvegicus) (UniProt P33535); conditions: HEK293
Chain of Mu-type opioid receptor (Rattus norvegicus) (P33535 whole entry): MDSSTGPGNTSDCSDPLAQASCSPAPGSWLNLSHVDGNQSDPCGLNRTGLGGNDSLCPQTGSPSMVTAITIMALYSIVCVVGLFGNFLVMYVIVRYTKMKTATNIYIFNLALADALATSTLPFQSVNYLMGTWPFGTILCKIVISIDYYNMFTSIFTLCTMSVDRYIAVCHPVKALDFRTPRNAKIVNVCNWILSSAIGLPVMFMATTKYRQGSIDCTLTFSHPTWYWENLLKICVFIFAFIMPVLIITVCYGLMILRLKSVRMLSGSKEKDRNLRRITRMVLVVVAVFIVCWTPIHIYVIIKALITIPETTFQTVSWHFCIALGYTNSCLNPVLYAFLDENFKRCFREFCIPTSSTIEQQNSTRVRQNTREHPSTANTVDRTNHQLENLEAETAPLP

Rattus norvegicus [27] = test: Antinociceptive activity in Sprague-Dawley rat assessed as duration of antinociception at 0.1 mg/kg, ip by tail flick test; format: functional; conditions: route intraperitoneal; in short: as §1
Rattus norvegicus [28] = test: Antinociceptive activity in Sprague-Dawley rat at 0.05 mg/kg, ip after 30 mins by tail flick test; format: functional; conditions: route intraperitoneal; in short: as §1
Rattus norvegicus [29] = test: Antinociceptive activity in Sprague-Dawley rat at 0.01 mg/kg, ip after 30 mins by tail flick test; format: functional; conditions: route intraperitoneal; in short: as §1
Rattus norvegicus [30] = test: Antinociceptive activity in Sprague-Dawley rat assessed as effect on mechanical nociceptive threshold at 1 to 5 mg/kg, ip by paw pressure test in presence of naloxone; format: functional, organism-based; in short: as §3
Rattus norvegicus [31] = test: Antinociceptive activity in Sprague-Dawley rat assessed as effect on mechanical nociceptive threshold at 1 to 5 mg/kg, ip after 30 mins by paw pressure test; format: functional, organism-based
In short: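 Male Sprague-Dawley rats, drug given ip in saline. Paw pressure test run before tail flick in each animal. Operator blinded to treatment. Rats with pre-drug responses above 75% of cut-off excluded. Read-out taken 30 min post-injection. Statistics by Mann-Whitney U-test.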

Rattus norvegicus [32] = test: Antinociceptive activity in Sprague-Dawley rat assessed as duration of antinociception at 1 mg/kg, ip by tail flick test; format: functional; conditions: route intraperitoneal; in short: as §1
Rattus norvegicus [33] = test: Antinociceptive activity in Sprague-Dawley rat assessed as duration of antinociception at 0.2 mg/kg, ip by tail flick test; format: functional; conditions: route intraperitoneal; in short: as §1
Rattus norvegicus [34] = species: Rattus norvegicus; test: Toxicity in Sprague-Dawley rat assessed as body weight loss; format: organism-based; conditions: in vivo
Rattus norvegicus [35] = test: Antinociceptive activity in Sprague-Dawley rat at 5 mg/kg, ip after 30 mins by tail flick test; format: functional; conditions: for MPE: route intraperitoneal; in short: as §1
Rattus norvegicus [36] = test: Antinociceptive activity in Sprague-Dawley rat at 0.2 mg/kg, ip after 15 mins by tail flick test; format: functional; conditions: route intraperitoneal; in short: as §1
Rattus norvegicus [37] = test: Antinociceptive activity in Sprague-Dawley rat at 1 mg/kg, ip after 15 mins by tail flick test; format: functional; conditions: route intraperitoneal; in short: as §1

## CN1CC[C@]23c4c5ccc(O)c4O[C@H]2[C@@H](O)C=C[C@H]3[C@H]1C5 [MORPHINE]
Rattus norvegicus [1]
  MPE: 35%
Rattus norvegicus [2]
  Activity: Non-toxic
Rattus norvegicus [3]
  Activity: Toxic
Rattus norvegicus [4]
  Activity: Toxic

## CN1CC[C@]23c4c5ccc(O)c4O[C@H]2[C@@H](O[C@H]2O[C@H](CO)[C@@H](O)[C@H](O)[C@@H]2O)C=C[C@H]3[C@H]1C5
Rattus norvegicus [1]
  MPE: 100%
Rattus norvegicus [5]
  MPE: 19%
Rattus norvegicus [6]
  MPE: 54%
Rattus norvegicus [7]
  Activity: Non-toxic
Rattus norvegicus [2]
  Activity: Non-toxic
Rattus norvegicus [8]
  Activity: inactive
Rattus norvegicus [9]
  MPE: 55%
Rattus norvegicus [10]
  Time: 2 h
Rattus norvegicus [11]
  Time: 5 h
Rattus norvegicus [12]
  MPE: 100%
Rattus norvegicus [13]
  MPE: 100%
Rattus norvegicus [14]
  MPE: 100%
Rattus norvegicus [15]
  IC50: 0.02 mg/kg
Rattus norvegicus [16]
  MPE: 56%
Rattus norvegicus [17]
  Activity: 100%
Rattus norvegicus [18]
  MPE: 100%
Rattus norvegicus [19]
  MPE: 83%
Rattus norvegicus [20]
  Time: 5 h
Rattus norvegicus [21]
  MPE: 100%
Rattus norvegicus [22]
  MPE: 51%
Rattus norvegicus [23]
  Time: 5 h
Rattus norvegicus [24]
  Time: 3.5 h
Rattus norvegicus [25]
  MPE: 50%
[26]
  KiH: 1.7 nM
  KiL: 55 nM
Rattus norvegicus [27]
  Time: 5 h
Rattus norvegicus [28]
  MPE: 84%
Rattus norvegicus [29]
  MPE: 22%
Rattus norvegicus [30]
  Activity: inactive
Rattus norvegicus [31]
  Activity: Active
Rattus norvegicus [32]
  Time: 5 h
Rattus norvegicus [33]
  Time: 5 h
Rattus norvegicus [34]
  Activity: Non-toxic
Rattus norvegicus [35]
  MPE: 100%
Rattus norvegicus [36]
  MPE: 57%
Rattus norvegicus [37]
  MPE: 56%

## CN1CC[C@]23c4c5ccc(O)c4O[C@H]2[C@@H](O[C@@H]2O[C@H](C(=O)O)[C@@H](O)[C@H](O)[C@H]2O)C=C[C@H]3[C@H]1C5
Rattus norvegicus [1]
  Activity: Active
Rattus norvegicus [31]
  Activity: Active
Rattus norvegicus [35]
  Activity: Active

## CN1CC[C@]23c4c5ccc(O)c4O[C@H]2[C@@H](O)C=C[C@H]3[C@H]1C5.CN1CC[C@]23c4c5ccc(O)c4O[C@H]2[C@@H](O)C=C[C@H]3[C@H]1C5.O=S(=O)(O)O
Rattus norvegicus [11]
  Time: 2.5 h
Rattus norvegicus [19]
  MPE: 45%
Rattus norvegicus [35]
  MPE: 72%

## CN1CC[C@]23c4c5ccc(O)c4O[C@H]2[C@@H](O)C=C[C@H]3[C@H]1C5
[26]
  KiH: 2.5 nM
  KiL: 113 nM
Rattus norvegicus [31]
  Activity: Active
